Laboratory results as given in PMC3683554 (Nature structural & molecular biology, 2013).

Tests used:
[1] = test system: bak−/− mouse liver mitochondria; experiment: MOMP assay with cBAK mutants or SAHBq–cBAK traps and NC BID ± ABT-737; type: biochemical; settings: 1 h incubation
[2] = test system: cBAK; experiment: Calpain protease sensitivity assay of cBAK; type: biochemical, human; settings: 50 mM HEPES pH 7.5, 10 mM DTT, 1 µM m-calpain, 0.5 mM CaCl2, 1% CHAPS, 24°C
[3] = test system: bid−/− bim−/− mouse liver mitochondria (BAK); experiment: MOMP assay, cyt c release from bid−/− bim−/− mouse liver mitochondria; type: biochemical; settings: for BAK-mediated MOMP (cyt c release), bid−/− bim−/− mitochondria: 1 h incubation, peptides up to 50 μM
Procedure, shortened: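 Enriched mitochondrial fractions purified from bid−/− bim−/− mouse liver, run in parallel with bak−/− mouse liver mitochondria. Mitochondria incubated 1 h with unstapled or hydrocarbon-stapled BH3 peptides; MOMP read as cytochrome c release.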

[4] = molecular target: calpain-proteolyzed cBAK (residues 15–186) (human) (UniProt Q16611); experiment: AUC

Molecule | Calpain sensitivity of cBAK with peptide, in CHAPS [2] | BAK-mediated MOMP (cyt c release), bid−/− bim−/− mitochondria [3] | other results
CN(C)CC[C@H](CSc1ccccc1)Nc1ccc(S(=O)(=O)NC(=O)c2ccc(N3CCN(Cc4ccccc4-c4ccc(Cl)cc4)CC3)cc2)cc1[N+](=O)[O-] [ABT-737] | – | – | Effect of ABT-737 on MOMP activity of BH2-tethered SAHBq–cBAK traps [1]: failed to enhance; Effect of ABT-737 on MOMP activity of untethered cBAK mutants [1]: augmented
CC[C@H](C)[C@H](NC(=O)[C@H](CO)NC(=O)[C@H](CCCNC(=N)N)NC(=O)[C@H](CC(=O)O)NC(=O)[C@H](CCSC)NC(=O)[C@H](CO)NC(=O)[C@H](CC(=O)O)NC(=O)CNC(=O)[C@@H](NC(=O)[C@H](CCC(N)=O)NC(=O)[C@H](C)NC(=O)[C@H](CC(C)C)NC(=O)[C@H](Cc1c[nH]cn1)NC(=O)[C@H](CCCNC(=N)N)NC(=O)[C@H](C)NC(=O)[C@@H](NC(=O)[C@H](CC(N)=O)NC(=O)[C@H](CCCNC(=N)N)NC(=O)[C@@H](NC(=O)[C@@H](NC(=O)[C@H](CC(=O)O)NC(=O)[C@H](CCC(=O)O)NC(C)=O)[C@@H](C)CC)[C@@H](C)CC)[C@@H](C)CC)C(C)C)C(N)=O [BH3a] | susceptible to proteolysis by calpain | – | –
AEIIVECATQLRRVGDKLNFRI [NOXA/BIDf] | enhanced protease sensitivity | weakly active | –
BID SAHBa (stapled BID BH3 peptide) (from UniProt P55957 80-101) | – | – | fold enhancement of BAK binding over the unstapled counterpart (BH3a) [4]: 10 fold; stoichiometry N [4]: 1
LWAAQRIGRELRRMGDEMVDSI [BAD/BIDa] | enhanced protease sensitivity | weakly active | –
LWAAQRYGRELRXMSDXFVDSF (sidechain bridge or staple) [BAD SAHB] | – | unable to robustly activate BAK | –
NLWAAQRYGRELRRMSDKFVDSFKK [BADa] | unable to activate cBAK | largely inactive | –
PAELEVECATQLRRFGDKLNFRQKLL [NOXAa] | unable to activate cBAK | largely inactive | –
QPSPARAPAELEVECATQLRXFGDXLNFRQ (sidechain bridge or staple) [NOXA SAHB] | – | unable to robustly activate BAK | BAK-mediated MOMP at the highest concentration tested ([3]; highest concentration tested): weak BAK-mediated MOMP
